Hits are enriched below; roughly 4% of the tested compounds scored in any of these assays.
SENP1 FRET inh – blocks the human SENP1 SUMO protease catalytic domain | AID 624204 | hit rate 0.21% among 360,000 | recombinant SENP1 catalytic domain, CyPet-SUMO1-YPet FRET cleavage | inhibition, % at 10 µM | Q9P0U3;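 active means inhibition at least 30% at 10 µM, raw YFP signal under a set limit, fluorescence ratio 0.5 to 1.5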
Target sequence (Q9P0U3 419-644 limits assumed): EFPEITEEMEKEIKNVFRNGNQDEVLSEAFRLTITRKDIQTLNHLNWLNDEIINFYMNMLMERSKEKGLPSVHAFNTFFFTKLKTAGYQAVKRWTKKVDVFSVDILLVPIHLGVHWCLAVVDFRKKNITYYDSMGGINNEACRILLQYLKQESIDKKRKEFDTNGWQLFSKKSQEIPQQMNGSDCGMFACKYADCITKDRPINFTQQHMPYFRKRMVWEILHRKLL
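Controls: no-enzyme wells low, DMSO-plus-enzyme wells high control. Test system: human recombinant His6-tagged SENP1 catalytic domain enzyme. Reagent: SFCypet-SUMO1-SFYpet FRET protein substrate, 25 nM final. Doses: one dose per compound, 10 µM, 0.5% DMSO. Detection: FRET, CFP and YFP emission. Timing: 50 min reaction at room temperature.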
GRIN3A LBD mod – modulators (binders) of human NR3A ligand-binding domain; NR3A LBD differential scanning fluorimetry, Tm shift; 0% = protein alone, 100% = glycine-bound protein; Tm shift relative to glycine control, % at 25 µM; hit rate 2.5% among 340,000;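 active means melting temperature shift of at least 10% of the positive control shift, at one fixed dose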
H9c2 protect – modulators protecting cardiomyocytes from myocardial damage. H9c2 cardiomyocytes, H2O2 injury protection, ATPLite, 2 h. protection from H2O2 cell death, % at 20 µM. hit rate 0.63% among 360,000. AID 588492;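 active means compounds giving at least 50% protection of heart cells from peroxide-induced death in the single-dose screen, raw or plate-pattern-corrected value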
FAS-TE inh – FAS thioesterase (human) inhibition; P49327; recombinant FAS-TE, OMFH fluorogenic substrate, fluorescence endpoint; inhibition, % at 15 µM; hit rate 0.67% among 360,000; AID 602261;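 active means compounds whose normalised, plate-corrected inhibition of enzyme fluorescence in the single-dose primary screen is 50% or more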
iPSC survival up – increases survival of single human iPS cells; hiPSC single-cell survival, ATPlite luminescence; 100% = ROCK inhibitor wells, 0% = DMSO; survival enhancement, % at 20 µM; hit rate 0.044% among 360,000; AID 602274; in the data active means survival enhancement above about 18%;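 further: cells exposed to compounds for 16 hours before the ATP read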
Arr AP2 block – human beta-arrestin and AP2 interaction inhibition; FITC-arrestin peptide / GST-AP2 beads, flow cytometry; AP2 beta2 appendage carries R879A mutation; hit rate 0.31% among 340,000; inhibition, % at 10 µM;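 active means inhibition above a set limit, near 3 SD of compounds lacking own fluorescence, cut at about 54% in these data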
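Test system: GST-tagged AP2 beta2-adaptin appendage (R879A) on 4 µm glutathione beads; also added: fluorescein-tagged arrestin peptide at 50 nM final; timing: 12 min plus 1 h, RT; signal: flow cytometry, FL1 (488/535 nm); read-out: percent drop in bead-associated FITC signal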
Each line names hits and unclear results; the compound was inactive in the other large screens.

CC(=O)Nc1ccc(S(=O)(=O)Nc2cccc(-c3csc(C)n3)c2)cc1	none
COc1ccc(/C=C/c2ccc3c(Br)ccc(O)c3n2)cc1	H9c2 protect 61.8
Cc1nn(CC(=O)OC(C)C(=O)Nc2ccccc2[N+](=O)[O-])c(C)c1[N+](=O)[O-] (stereo not drawn)	none
CCOC(=O)Cc1c(Sc2ccccc2)c2ccccc2n1C	GRIN3A LBD mod 11.6
O=C(COc1ccc2ccccc2c1Br)Nc1ccncc1	GRIN3A LBD mod 14
Cc1nn(C(C)(C)C)c(C)c1/C=N/OC(=O)Nc1ccc(Cl)cc1	GRIN3A LBD mod 11
CNC(=S)N(Cc1ccc2c(c1)OCO2)C1CC(=O)N(c2ccc(F)cc2)C1=O (stereo not drawn)	GRIN3A LBD mod 22
Cc1ccccc1C(C(=O)NCc1ccccc1)N(Cc1ccco1)C(=O)c1ccccn1 (stereo not drawn)	H9c2 protect 50.6
O=C(NCC1CC1)c1ccc2sc([C@@H]3O[C@H](CO)[C@H](O)[C@H](O)[C@H]3O)nc2c1	none (no result: GRIN3A LBD mod, Arr AP2 block)
CCc1nc2c(OCc3cccc(Cl)c3)cccn2c1N(C)C(=O)C1CC1	none (no result: GRIN3A LBD mod, Arr AP2 block)
CC(=O)C[C@H]1c2cc(C(F)(F)F)ccc2S(=O)(=O)N1Cc1ccccc1	none
COc1ccc(Cn2c(=O)[nH]c3cc(C(=O)NCCCOC(C)C)ccc3c2=O)cc1	none
Cc1ccccc1NCC(=O)N/N=C/c1c[nH]c2ccccc12	GRIN3A LBD mod 24
Nc1c(-c2cccs2)cnc2c(-c3ccc(F)cc3)cnn12	GRIN3A LBD mod 30
CC(=O)Nc1ccc(S(=O)(=O)N(CCO)Cc2ccccc2)cc1	none
OC(CSc1nnnn1-c1ccccc1)Cn1c2ccccc2c2ccccc21 (stereo not drawn)	none (no result: GRIN3A LBD mod, H9c2 protect, Arr AP2 block)
Cc1c(NC(=O)c2cccc(NC(=O)COc3cccc(Br)c3)c2)c(=O)n(-c2ccccc2)n1C	none
C(=Cc1c[nH]c2ccccc12)c1ccc2ccccc2n1	GRIN3A LBD mod 21.8
COc1ccc(NC(=O)CN2CCN(c3nc(-c4cccc(OC)c4)cs3)CC2)cc1	none
COc1cc(/C=N/NC(=O)CCN2CCN(C)CC2)cc2c1OCO2	GRIN3A LBD mod 11
c1ccc(N2CCN(c3ccccc3)C2c2cccnc2)cc1	GRIN3A LBD mod 10.2
CCCCCc1c(-c2ccc(OC)cc2)ncn1CCc1ccccc1OC	none (no result: GRIN3A LBD mod, H9c2 protect, Arr AP2 block)
CC(C)(C)OC(=O)CNC(=O)c1[nH]cnc1C(=O)NCC(=O)OCc1ccccc1	H9c2 protect 105
CSc1cccc(NC(=O)/C=C/c2cccc(Cl)c2)c1	GRIN3A LBD mod 67
COc1cc(-c2nc(-c3cccc(C)c3)no2)cc(OC)c1OC	none
Cc1ccc(S(=O)(=O)Oc2ccc(/C=C(/NC(=O)c3ccccc3)C(=O)O)cc2)cc1	GRIN3A LBD mod 11.4
Clc1ccc(Nc2nc(-c3cccnc3)cs2)cc1	GRIN3A LBD mod 13.0
COc1ccc(C2=C(CN(C)C)C(c3ccccc3)c3ccccc3O2)cc1 (stereo not drawn)	GRIN3A LBD mod 11
NC(=S)n1[nH]c(-c2ccc([N+](=O)[O-])cc2)c(N=Nc2ccc(O)cc2)c1=O	GRIN3A LBD mod 27
O=C(CSc1nc2ccccc2s1)c1ccc(O)cc1O	GRIN3A LBD mod 30.2
Cc1ccc(OCCOC(=O)c2sc(=S)n(C)c2C)cc1	FAS-TE inh 58
Cc1cc([N+](=O)[O-])ccc1NCc1cccc2ccccc12	none
COCCn1c(=S)[nH]c2cc(C(=O)NC3CCCC(C)C3C)ccc2c1=O (stereo not drawn)	none (no result: GRIN3A LBD mod, Arr AP2 block)
C=CCn1c(SCC(=O)NC2CCCC2)nc2sc(C)cc2c1=O	GRIN3A LBD mod 21
COc1ccc(OC)c(NC(=O)CCC(=O)N(Cc2ccc(OC)c(OC)c2)c2nccs2)c1	none
O=C(OC1CC2CC1[C@H]1CCCCN1C2=O)N1CCCCC1 (stereo partly drawn)	none (no result: GRIN3A LBD mod, H9c2 protect, Arr AP2 block)
O=C(O)c1ccccc1/C=N/Nc1ccc(S(=O)(=O)N2CCCC2)cc1[N+](=O)[O-]	none
CCCOC(=O)c1c(-c2ccccc2)nc(CC)c(C(=O)SCC)c1CCC	GRIN3A LBD mod 10
CC(C)=NN/C(N)=N/C(=S)Nc1ccc(C)cc1	GRIN3A LBD mod 13
CCCc1cc(=O)[nH]c(Nc2ccc(O)cc2)n1	GRIN3A LBD mod 10.0
